The subject of one data set is TS/A. Briefly: Cytotoxicity against […] TS/A cells by MTT assay. It is filed as cell-based. Conditions: Mus musculus. The procedure, abridged: (§1)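 Cells plated 24 h, then exposed 72 h to compound at 1-300 µM. Compound was diluted from a fresh DMSO stock (20 mM for A549, HT29, T47D; 10 mM for TS/A, HBL-100) into 5%-serum medium, with at most 0.5% or 1% v/v DMSO respectively. Growth media: DMEM (A549, HT29, T47D), McCoy's 5A (HBL-100). MTT (5 mg/mL in PBS, 2.5 µL/100 µL medium) was added for 2 h at 37 °C; formazan dissolved in DMSO and read at OD 570 nm.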
On the technique in general: Formazan colour is commonly taken as a measure of viable cells.

Data set [1] deals with A549. The experiment in a line: Cytotoxicity against human A549 cells by MTT assay. It is filed as cell-based. The procedure, abridged: as §1
Data set [2] in a line: Cytotoxicity against human HBL100 cells by MTT assay. It is filed as cell-based. Conditions: HBL-100. In outline:
as §1

The next data set deals with T47D. Briefly: Cytotoxicity against human T47D cells by MTT assay. It is filed as cell-based. In outline: as §1
For the next data set, the system named is HT-29. Briefly: Cytotoxicity against human HT29 cells by MTT assay. It is filed as cell-based. In outline:
as §1

Another data set concerns the target P-gp (ABCB1) (Homo sapiens, UniProt P08183). The experiment in a line: Inhibition of P-gp in A549 cells at 80 uM by calcein-AM uptake assay relative to verapamil. It is filed as cell-based. Conditions: probe calcein-AM. In outline:
(§2)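 A549 Pgp activity: cells washed in Hanks salt solution with 10 mM HEPES, preincubated 30 min in that buffer, then 15 min with compound. Calcein-AM (1 µM final) added for a further 60 min; uptake stopped on ice, cells washed cold and lysed 15 min in 1% Triton X-100/PBS. Calcein fluorescence read at ex 485/em 530 nm; reported as F2.0 (concentration doubling baseline fluorescence) or inhibition at 80 µM relative to verapamil.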

Data set [3] deals with A549. The experiment in a line: Inhibition of P-gp in A549 cells assessed as drug concentration required to double baseline fluorescence level by calcein-AM uptake assay. It is filed as cell-based. Conditions: Homo sapiens. The procedure, abridged:
as §2

Data set [4] deals with A549. Briefly: Drug accumulation in human A549 cells after 1 hrs. It is filed as functional, cell-based. The procedure, abridged: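 A549 cells grown on slides were exposed to 100 µM compound for 0.5-4 h, PBS-washed, fixed 5 min in 4% buffered paraformaldehyde, and imaged by fluorescence microscopy under 365 nm irradiation with a 1 s exposure.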

Consider five compounds from ChEMBL document CHEMBL1147153, “Development of ruthenium antitumor drugs that overcome multidrug resistance mechanisms” (J Med Chem, 2007).

For orientation: IC50 means the concentration that inhibits the measured activity by half. Read a low IC50 as inhibition by little substance. Usually inhibition stands for the relative decrease from the control value, in per cent.

Calls of active or inactive are those of the source. The calls are words filed in the database; no cut-off is given here.

Sequence of P-gp (ABCB1) (P08183 whole entry): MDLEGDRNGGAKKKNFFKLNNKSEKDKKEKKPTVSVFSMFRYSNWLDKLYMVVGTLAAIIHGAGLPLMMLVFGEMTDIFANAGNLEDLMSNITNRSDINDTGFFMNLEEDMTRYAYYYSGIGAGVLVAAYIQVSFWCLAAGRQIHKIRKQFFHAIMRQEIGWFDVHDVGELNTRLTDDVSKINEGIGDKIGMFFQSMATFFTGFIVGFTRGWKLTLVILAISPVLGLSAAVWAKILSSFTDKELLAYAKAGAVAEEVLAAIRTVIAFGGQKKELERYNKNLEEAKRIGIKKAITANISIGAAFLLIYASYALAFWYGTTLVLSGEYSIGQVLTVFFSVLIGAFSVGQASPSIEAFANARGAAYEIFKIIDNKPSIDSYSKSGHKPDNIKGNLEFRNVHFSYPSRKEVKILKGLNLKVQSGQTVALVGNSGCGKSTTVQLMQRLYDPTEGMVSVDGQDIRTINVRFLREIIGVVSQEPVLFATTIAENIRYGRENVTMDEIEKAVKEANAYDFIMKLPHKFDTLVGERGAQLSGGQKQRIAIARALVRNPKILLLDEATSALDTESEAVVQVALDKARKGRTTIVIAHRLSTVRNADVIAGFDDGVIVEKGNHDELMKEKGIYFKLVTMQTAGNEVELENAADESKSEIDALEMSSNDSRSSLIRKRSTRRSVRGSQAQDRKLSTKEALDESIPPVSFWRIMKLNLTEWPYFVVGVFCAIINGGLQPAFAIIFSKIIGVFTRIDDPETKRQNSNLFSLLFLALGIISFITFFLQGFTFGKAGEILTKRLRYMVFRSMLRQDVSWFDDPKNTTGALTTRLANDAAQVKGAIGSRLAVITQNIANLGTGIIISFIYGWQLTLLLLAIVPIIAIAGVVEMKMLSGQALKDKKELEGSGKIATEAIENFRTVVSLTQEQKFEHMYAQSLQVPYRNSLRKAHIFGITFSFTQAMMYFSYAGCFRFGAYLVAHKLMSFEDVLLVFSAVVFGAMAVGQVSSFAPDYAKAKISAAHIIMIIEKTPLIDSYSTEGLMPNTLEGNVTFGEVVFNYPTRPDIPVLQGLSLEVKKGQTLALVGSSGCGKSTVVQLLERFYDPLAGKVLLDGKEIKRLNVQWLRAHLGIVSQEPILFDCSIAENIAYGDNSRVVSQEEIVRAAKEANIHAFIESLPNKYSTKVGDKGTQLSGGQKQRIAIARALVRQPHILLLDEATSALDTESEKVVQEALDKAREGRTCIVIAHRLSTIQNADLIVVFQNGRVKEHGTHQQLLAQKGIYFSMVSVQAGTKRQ

With `O=C(CCl)N1c2ccccc2Oc2ccccc21`, the 50% inhibitory concentration (IC50) was 40 µM in the data set on TS/A; greater than 100 µM in the data set with A549 [1]; 29 µM in data set [2]; 7 µM with T47D; 11 µM with HT-29.

As to `O=C(Cn1ccnc1)N1c2ccccc2Oc2ccccc21` [PHENOXIMID], at P-gp (ABCB1), the inhibition at 80 µM is 24%. In addition, the Activity in the data set on A549 [3] is greater than 100 µM. The IC50 is 30 µM in the data set on TS/A; greater than 100 µM in the data set with A549 [1]; 23 µM in data set [2]; 95 µM with T47D; 17 µM in the data set with HT-29.

On to `COc1ccc(CCN(C)CCCC(C#N)(c2ccc(OC)c(OC)c2)C(C)C)cc1OC` (stereo not drawn), for which, in the data set with A549 [3], the Activity is 7 µM.

On to `c1ccc2c(-n3ccnc3)c3ccccc3cc2c1`, for which the inhibition at 80 µM at P-gp (ABCB1) is 18%. In addition, the Activity in the data set with A549 [3] was greater than 100 µM. For the same compound, the IC50 stood at 101 µM in the data set with TS/A; 75 µM with A549 [1]; 221 µM in data set [2]; 34 µM in the data set on T47D; 45 µM in the data set on HT-29. Also, in the data set on A549 [4], the result was Active.

`O=C(Cn1cnc2ccccc21)N1c2ccccc2Oc2ccccc21` [PHENOXBENZIMID]: the inhibition at 80 µM on P-gp (ABCB1) is 65%. Besides, in the data set with A549 [3], the Activity is 23 µM. Besides, the IC50 is 51 µM in the data set on TS/A; 75 µM in the data set with A549 [1]; greater than 100 µM in data set [2]; 91 µM with T47D; 33 µM with HT-29.
